# Assay outcomes deposited in PubChem BioAssay by several laboratories.
# RAM network inh: inhibitors of the yeast RAM network; actives 1.8% (n = 190,000); inhibition, % at 50 µM; S. cerevisiae dse1pr::URA3 reporter, 5-FOA growth OD615, 2 d; analog-sensitive cbk1-as2 kinase mutant strain;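 active = inhibition above a set limit, 3 SD over mean compound inhibition, cut at about 8.4% in these data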;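 note: inhibition rescues growth on 5-FOA so higher OD means more RAM inhibition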
# Arbovirus inh: arbovirus infection inhibition | arbovirus infection cell-based antiviral screen | inhibition, % at 10 µM | actives 0.37% (n = 200,000) | AID 1251; in the data active = inhibition above about 30%
# Biofilm kill mix: mixture kills Candida albicans biofilm cells | C. albicans biofilm persisters + clotrimazole, fluorescence viability; primary screen in compound mixtures of four per well | inhibition, % at 7.6 µM | actives 0.02% (n = 120,000) | AID 1242;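 active = inhibition above 30.3% in the primary screen of four-compound pools, then above 30% when the compound was retested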;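 note: compounds exposed to preformed 24 h biofilms for 48 h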
#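 Probe or stimulus – Clotrimazole 50 µg/mL co-treatment · System – C. albicans biofilms · Schedule – 24 h biofilm formation, then 48 h compound exposure, 37 °C · Evaluation – percent inhibition of biofilm viability · Technique – 2-h Alamar Blue fluorescence, 535/590 nm excitation/emission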
# Hck-Nef inh: blocks Nef-activated human Hck kinase | actives 0.68% (n = 220,000) | P08631 | inhibition, % at 20 µM | Recombinant Hck-YEEI plus Nef, Z-Lyte FRET kinase assay;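 active = Hck-Nef kinase inhibition above about 50%, limit read from the data; inactive = inhibition below that limit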
# Target sequence (P08631 whole entry, looked up): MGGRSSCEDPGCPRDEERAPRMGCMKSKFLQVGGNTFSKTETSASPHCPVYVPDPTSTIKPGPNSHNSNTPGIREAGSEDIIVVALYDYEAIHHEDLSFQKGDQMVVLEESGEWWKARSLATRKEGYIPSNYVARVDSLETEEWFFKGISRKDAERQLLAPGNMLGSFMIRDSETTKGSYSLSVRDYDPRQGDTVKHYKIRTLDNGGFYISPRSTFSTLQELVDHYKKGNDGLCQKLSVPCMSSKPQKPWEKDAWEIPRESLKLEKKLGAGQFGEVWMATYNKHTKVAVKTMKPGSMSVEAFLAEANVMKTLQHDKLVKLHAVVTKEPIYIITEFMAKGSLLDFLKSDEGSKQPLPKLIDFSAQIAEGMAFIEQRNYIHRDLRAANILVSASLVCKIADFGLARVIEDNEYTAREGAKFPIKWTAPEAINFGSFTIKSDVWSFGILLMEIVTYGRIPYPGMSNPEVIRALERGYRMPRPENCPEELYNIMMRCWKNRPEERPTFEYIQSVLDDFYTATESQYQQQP
# WT yeast gro inh: growth inhibition of WT yeast, mitochondrial fusion screen | inhibition, % at 10 µM | AID 1362 | actives 2.1% (n = 190,000) | mitochondrial fusion phenotypic screen, WT strain; in the data active = inhibition above about 58%; tested in S. cerevisiae
# NCF1 inh: inhibitors of human p47phox binding | p47phox/p22phox peptide binding, fluorescence polarization, 2 h | inhibition, % at 24.7 µM | actives 0.53% (n = 220,000);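 active = inhibition above about 30%, limit read from the data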
# Hck-Nef confirm: Hck-Nef kinase inhibition, confirmation; shares compounds with Hck-Nef inh; Recombinant Hck-YEEI:Nef, Z-Lyte FRET kinase assay; calls only at 10 µM; actives 28% (n = 1,300); AID 463188;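 active = average inhibition of at least 50%, with Z-scores no higher than 3 in both the phospho-tyrosine peptide and fluorescence counterscreens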
# Numbers stand for hits; - = inactive; . = no result given; + = active, no number. An excerpt weighted towards active compounds, which were near 4.6% of everything screened.
SMILES,RAM network inh,Arbovirus inh,Biofilm kill mix,Hck-Nef inh,WT yeast gro inh,NCF1 inh,Hck-Nef confirm
O=C(Nc1ccccc1)C1C2CCC3C(CCC21)C3(Cl)Cl (centres undefined),-,-,.,-,-,-,.
O=C1CCCC2=C1C(c1cccc(O)c1)c1c(ccc3ncccc13)N2 (centres undefined),-,-,-,65,-,-,-
O=c1cc(-c2ccccc2)oc2ccc(O)cc12,.,.,-,-,.,-,.
CC(C)(C)CC(C)(C)c1ccc(OCC(=O)N/N=C/c2ccc(S(=O)(=O)O)o2)cc1,.,.,-,57,.,-,+
Cc1ccc(N2C(=O)CC(Sc3ncn[nH]3)C2=O)cc1C (centres undefined),-,-,.,-,-,-,.
NS(=O)(=O)c1ccc(N/N=C/c2ccc(O)cc2O)c([N+](=O)[O-])c1,.,.,-,93,.,-,+
Cc1cc(N2CCCCC2)n2ncc(-c3ccc(Cl)cc3)c2n1,-,-,.,-,58,-,.
Cc1c(N=C2C=C(Br)C(=O)C(Br)=C2)c(=O)n(-c2ccccc2)n1C,-,-,-,50.1,-,-,-
COc1cc(/C=N/NC(=O)CCNC(=O)c2ccccc2Cl)ccc1O,-,-,-,-,-,-,.
C=CCn1cc(/C=C2/NC(=O)NC2=O)c2ccccc21,.,.,-,61,.,-,-
CCC(C)Oc1cc(-c2ccnc(Nc3cccc(Cl)c3)n2)ccn1 (centres undefined),.,.,-,-,.,-,.
FC(F)(F)C(F)(F)c1nnc2ccc(-n3ccnc3)nn12,-,-,-,-,-,-,.
Cc1cc(C(=O)COC(=O)c2cc(O)c3ccccc3c2O)c(C)n1CC1CCCO1 (centres undefined),-,-,-,92.8,-,-,-
COc1ccc(OCC(O)CN(CCO)CC(O)Cn2ccc3ccccc32)cc1 (centres undefined),-,-,-,-,-,-,.
N#C/C(=C\c1ccc(OC(=O)c2cccs2)cc1)c1nc2ccccc2[nH]1,-,-,-,56.8,-,-,+
CCOP(=O)(O)c1ccccc1OCCOCCOc1ccccc1P(=O)(O)OCC,-,-,.,94,-,-,-
CNC(=O)CS(=O)CC(=O)Nc1cc(OC(C)C)c(Cl)cc1Cl (centres undefined),-,-,-,-,-,-,.
Cc1nc(N2CCN(C(=O)c3ccco3)CC2)c2c3c(sc2n1)CCC3,-,-,.,-,-,-,.
O=C(Nc1ncc(Cc2ccccc2)s1)c1cccs1,-,-,.,-,-,-,.
CN1CCN(C2=C(Cl)C(=O)C(c3cnc(N4CCCCC4)s3)=C(Cl)C2=O)CC1,-,-,-,-,-,47.5,.
COC(=O)[C@@H]1C[C@@]2(O)[C@H](O)[C@H](O)[C@H](O)C[C@H]2N1Cc1ccc(-c2ccccc2)cc1,.,.,-,-,.,-,.
COc1ccc(-n2cc(-c3ccccc3)c3c(N4CC(C)OC(C)C4)ncnc32)cc1 (centres undefined),-,-,-,-,68,-,.
Cc1nc2ccccc2n1C1CC(=O)N(Cc2ccccc2)C1=O (centres undefined),-,-,.,-,-,-,.
CCOC(=O)N1CCc2c(sc3nc4n(c(=O)c23)N=C(c2ccc(OC)cc2)CS4)C1,.,.,-,77,.,38,+
CCN(c1ccccc1)S(=O)(=O)c1cc(NC(=O)CSc2n[nH]c(=O)[nH]c2=O)ccc1Cl,.,.,-,-,.,-,.
SMILES,RAM network inh,Arbovirus inh,Biofilm kill mix,Hck-Nef inh,WT yeast gro inh,NCF1 inh,Hck-Nef confirm
CCNC(=O)NCCNC(=O)c1cc(OCC(F)(F)F)ccc1OCC(F)(F)F,-,-,-,-,-,-,.
CC(C)(C)C(=O)OCc1nc(-c2ccc(C(F)(F)F)cc2)cs1,.,.,-,-,.,-,.
Cc1ccc[n+](CC(=O)Nc2cc(C(F)(F)F)ccc2Cl)c1,-,-,.,-,-,-,.
O=C1N=C(N2CCN(c3ccccc3)CC2)S/C1=C/c1ccco1,.,.,-,52,.,-,-
COCc1[nH][nH]c(=O)c1C=Nc1ccc(Oc2ccccc2)cc1,-,-,.,91.3,-,-,+
CCc1nc(SCC(=O)Nc2ccc3c(c2)OCCO3)c2oc3ccccc3c2n1,-,-,.,88,-,39,-
C=CCn1c(N)c(C(=O)NCC2CCCO2)c2nc3ccccc3nc21 (centres undefined),-,-,.,54.7,-,-,.
COc1ccccc1CNC(=O)/C=C/c1ccc(Br)o1,-,-,-,90.9,-,-,+
CCOC(=O)c1sc(N2N=C(C)C(N=Nc3cccc(C)c3)C2=O)nc1C (centres undefined),.,.,-,100,.,-,+
O=C(O)O,-,-,-,-,-,-,.
COc1ccc(C2c3c(ncn(Cc4ccco4)c3=N)Oc3ccc4ccccc4c32)cc1 (centres undefined),-,-,-,-,64,-,.
S=c1[nH]nc(-c2cc(-c3ccccc3)n[nH]2)n1/N=C/c1c(Cl)cccc1Cl,.,.,-,71.8,.,-,+
O=C(/C=C/c1ccco1)Nc1ccccc1C(=O)O,-,-,-,54.8,-,-,-
Cc1ccc2occ(/C=N/NC(=O)[C@@H](N)Cc3ccccc3)c(=O)c2c1,.,.,-,79.7,.,-,+
Oc1ccc(C[C@@H]2CNC(=S)N2CCc2cc(C(F)(F)F)cc(C(F)(F)F)c2)cc1,.,.,-,-,.,-,.
CCCCSc1c(C)c2cc3c(cc2[nH]c1=O)OCO3,-,-,.,-,-,-,.
CCc1nnc(NC(=O)C(CC)CC)s1,.,.,-,-,.,-,.
O=c1c(-c2ccc(O)cc2)coc2cc(O)cc(O)c12,.,.,-,52,.,-,-
N#Cc1ccc(Cl)cc1NC(=O)COC(=O)[C@H](CCC(N)=O)NC(=O)c1ccc(F)cc1,-,-,-,-,-,-,.
CC(C)(C)NC(=S)NC(=O)C12CC3CCC(CC(C3)C1)C2,-,-,-,-,70.2,-,.
CN1CCN(c2nc(-c3ccc(Br)cc3)nnc2-c2ccccc2)CC1,-,-,.,-,-,-,.
O=C(COC(=O)c1ccccn1)Nc1cccc(Cl)c1Cl,-,-,.,-,97,-,.
Cc1[nH]c2ccccc2c1C(=O)CSc1nc2ncc(Cl)cc2[nH]1,-,-,-,72,-,-,+
CCOC(=O)c1cc2c(=O)n3cccc(C)c3nc2n(CC(C)C)c1=NC(=O)c1ccco1,.,.,-,+,.,-,-
O=C(O)c1ccc(C2NCC(c3ccccc3Cl)c3c2[nH]c2ccccc32)cc1 (centres undefined),-,-,-,-,-,-,.
CCOc1ccccc1-c1cc(-c2n[nH]c(=S)n2CC)c2ccccc2n1,-,-,-,-,-,-,.
COc1cccc(C(=O)/C=C2\Sc3ccccc3N2C)c1,-,-,-,106,-,-,-
O=C(NCCCN1CCOCC1)C(=O)N/N=C/c1cccc2ccccc12,.,.,-,-,.,-,.
CC(C)N1CC(O)=C(c2nc3ccccc3[nH]2)C1=N,-,-,.,56,-,-,+
